Reference: ChEMBL document CHEMBL1240478, “Inhibitors of human neutrophil elastase based on a highly functionalized N-amino-4-imidazolidinone scaffold” (Eur J Med Chem, 2010)
Active and inactive are the calls of the source. The rule behind the calls is not given here.

What was measured:
[1] = biological target: T1, Neutrophil elastase (Homo sapiens) (UniProt P08246); experiment: Inhibition of human neutrophil elastase at 3.5 mM after 30 mins assessed as p-nitroaniline release
T1 sequence (whole entry): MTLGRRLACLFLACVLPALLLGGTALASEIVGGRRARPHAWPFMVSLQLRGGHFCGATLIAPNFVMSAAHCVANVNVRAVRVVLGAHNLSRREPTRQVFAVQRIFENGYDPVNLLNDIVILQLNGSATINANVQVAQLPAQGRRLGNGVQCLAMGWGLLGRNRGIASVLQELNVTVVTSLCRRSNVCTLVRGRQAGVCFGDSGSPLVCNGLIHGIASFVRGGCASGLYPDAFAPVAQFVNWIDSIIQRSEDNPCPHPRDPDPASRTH
Method in brief: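 HNE (7.0 μM stock) preincubated 30 min at 25 °C with inhibitor in DMSO at inhibitor/enzyme ratio 500, in 0.1 M HEPES/0.5 M NaCl pH 7.25. Methoxysuccinyl-Ala-Ala-Pro-Val p-nitroanilide then added, and p-nitroaniline release followed at 410 nm for 2 min. DMSO-only control. Remaining activity = (v/v0)×100, mean of duplicate or triplicate runs.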

[2] = biological target: Myeloblastin (proteinase 3) (Homo sapiens) (UniProt P24158); experiment: Inhibition of human neutrophil proteinase 3 at 1.73 mM
Neutrophil elastase = biological target: T2, Neutrophil elastase (Homo sapiens, UniProt P08246); experiment: Reversible competitive inhibition of human neutrophil elastase by Dixon plot analysis
T2 sequence (P08246 whole entry): T1 sequence (whole entry)

Myeloblastin (proteinase 3) (Homo sapiens), sequence (P24158 whole entry, looked up): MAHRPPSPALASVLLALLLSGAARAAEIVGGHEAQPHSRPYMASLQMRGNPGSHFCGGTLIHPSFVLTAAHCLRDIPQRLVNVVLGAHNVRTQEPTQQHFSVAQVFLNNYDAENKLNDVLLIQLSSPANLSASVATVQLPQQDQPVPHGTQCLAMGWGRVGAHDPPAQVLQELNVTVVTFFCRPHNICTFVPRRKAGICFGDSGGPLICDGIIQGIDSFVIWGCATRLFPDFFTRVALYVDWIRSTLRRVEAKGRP

| SMILES | inhibition [1] | inhibition [2] | Ki (Neutrophil elastase) |
| --- | --- | --- | --- |
| CC(C)CC1C(=O)N(NC(=O)CCC(=O)O)CN1Cc1ccccc1 (racemic) | 0% | 0% |  |
| O=C(NCCc1ccccc1)NN1CN(Cc2ccccc2)C(Cc2ccccc2)C1=O (racemic) | 0% | 0% |  |
| Cc1ccc(S(=O)(=O)N(N2CN(Cc3ccccc3)C(CC(C)C)C2=O)S(=O)(=O)c2ccc(C)cc2)cc1 (racemic) | 0% | 0% |  |
| O=C(NN1CN(Cc2ccccc2)C(Cc2ccccc2)C1=O)C1CC(=O)N(Cc2ccc(F)cc2)C1 (racemic) | 0% | 0% |  |
| O=C(O)c1ccccc1C(=O)NN1CNC(Cc2ccccc2)C1=O (racemic) | 0% | 0% |  |
| O=C(NN1CN(Cc2ccccc2)C(Cc2ccccc2)C1=O)C1CC(=O)N(Cc2ccccc2)C1 (racemic) | 0% | 0% |  |
| O=C(NCCc1ccccc1)NN1CNC(Cc2ccccc2)C1=O (racemic) | 0% | 0% |  |
| O=C(NN1CNC(Cc2ccccc2)C1=O)C1CC(=O)N(Cc2ccc(F)cc2)C1 (racemic) | 0% | 0% |  |
| CCOC(=O)CNC(=O)NN1CN(Cc2ccccc2)C(CC(C)C)C1=O (racemic) | 0% | 0% |  |
| O=C(O)CCC(=O)NN1CN(Cc2ccccc2)C(Cc2ccccc2)C1=O (racemic) | 0% | 0% |  |
| O=C(O)c1ccccc1C(=O)NN1CN(Cc2ccccc2)C(Cc2ccccc2)C1=O (racemic) | 0% | 0% |  |
| O=C(NN1CNC(Cc2ccccc2)C1=O)C1CC(=O)N(Cc2ccccc2)C1 (racemic) | 0% | 0% |  |
| CC(C)CC1C(=O)N(NC(=O)CCc2ccccc2)CN1Cc1ccccc1 (racemic) | 0% | 0% |  |
| CC(C)CC1C(=O)N(NC(=O)c2ccccc2C(=O)O)CN1Cc1ccccc1 (racemic) | 0% | 0% |  |
| O=C(NN1CN(Cc2ccccc2)C(Cc2ccccc2)C1=O)C1CC(=O)N(Cc2ccco2)C1 (racemic) | 0% | 0% |  |
| CC(C)CC1C(=O)N(NC(=O)NCCc2ccccc2)CN1Cc1ccccc1 (racemic) | 0% | 0% |  |
| O=C(O)CCC(=O)NN1CNC(Cc2ccccc2)C1=O (stereo not given) | 0% | 0% |  |
| CC(C)C[C@@H]1C(=O)N(NC(=O)[C@@H](Cc2ccccc2)NC(=O)OCc2ccccc2)CN1Cc1ccccc1 (racemic) |  | inactive | 7.34 µM |
| CC(C)CC1C(=O)N(N(S(C)(=O)=O)S(C)(=O)=O)CN1Cc1ccccc1 (racemic) | 0% | 0% |  |
| CCOC(=O)CNC(=O)NN1CN(Cc2ccccc2)C(Cc2ccccc2)C1=O (racemic) | 0% | 0% |  |
